Experimental data as given in ChEMBL document CHEMBL1275385, “Discovery and biological evaluation of potent, selective, orally bioavailable, pyrazine-based blockers of the Na(v)1.8 sodium channel with efficacy in a model of neuropathic pain” (Bioorg Med Chem, 2010).
Values after ≈ are worked out from the molar mass of the structure shown. Active and inactive are the calls of the source.

Legend:
[1] = Clearance in rat microsomes; type: ADME, Liver, Microsome
[2] = target: Sodium channel protein type 10 subunit alpha (Rattus norvegicus, UniProt Q62968); assay: Inhibition of tetrodotoxin-resistant NaV1.8 in rat dorsal root ganglion neurons at holding potential -100 mV by whole-cell patch clamp electrophysiology assay; type: tissue-based
[3] = target: Sodium channel protein type 10 subunit alpha (Homo sapiens, UniProt Q9Y5Y9); assay: Inhibition of human recombinant NaV1.8 expressed in HEK293 cells by conventional voltage clamp electrophysiology assay; type: cell-based
Outline: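 HEK-293 cells stably expressing human Nav1.8 were recorded by conventional whole-cell voltage clamp with the holding potential at the inactivation V1/2, −40 mV. DMSO stocks (10 mM) were diluted into extracellular solution (final DMSO <0.1%) and gravity-perfused at 1–2 mL/min at 21–25 °C. Each compound was run at 1–3 concentrations with 2–6 measurements each; estimates averaged.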

[4] = target: Sodium channel protein type 10 subunit alpha (Mus musculus, UniProt Q6QIY3); assay: Inhibition of mouse NaV1.8 expressed in HEK293 cells by isotopic efflux assay; type: cell-based
Outline: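 HEK293 cells stably expressing mouse Nav1.8 were loaded overnight with radiotracer, then stimulated. Efflux was read at a single time point on the linear part of the efflux curve. % inhibition = (1 − [test − reference blocker]/[control − reference blocker]) × 100. Eight-point concentration–response curves run in duplicate gave the IC50.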

[5] = target: T1, Sodium channel protein type 2 subunit alpha (Homo sapiens, UniProt Q99250); assay: Inhibition of human recombinant NaV1.2 by electrophysiology
Outline: (§1)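 Whole-cell voltage clamp of HEK-293 cells expressing recombinant human Nav1.2. Membrane potential was held at the V1/2 of steady-state inactivation, −60 mV. Compounds came from 10 mM DMSO stocks, diluted in extracellular solution (final DMSO <0.1%) and perfused at 1–2 mL/min at room temperature (21–25 °C). Tested at 1–3 concentrations with 2–6 measurements each; estimates averaged. Single-point data given as % inhibition at 3 µM.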

[6] = target: T1, Sodium channel protein type 2 subunit alpha; assay: Inhibition of human recombinant NaV1.2 at 3 uM by electrophysiology; outline: as §1
[7] = Aqueous solubility of the compound; type: physicochemical; settings: buffer
Homo sapiens = species on record: Homo sapiens; assay: Selectivity ratio of IC50 for human NAv1.8 to IC50 for human Nav1.2
Outline: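 Ratio of the IC50 values from whole-cell voltage clamp of human Nav1.8 (held at −40 mV) and human Nav1.2 (held at −60 mV), both expressed in HEK-293 cells. Each channel was held at its inactivation V1/2.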

[8] = Selectivity ratio of IC50 for tetrodotoxin-resistant NaV1.8 in rat dorsal root ganglion neurons to IC50 for human Nav1.2; type: tissue-based
Outline: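 Ratio of the IC50 for native TTX-resistant current in dissociated rat DRG neurons (held at V1/2, −40 mV) to the IC50 for recombinant human Nav1.2 in HEK-293 cells (held at −60 mV).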

[9] = Selectivity ratio of IC50 for human NaV1.8 to IC50 for human Nav1.2
Plasma = assay: Plasma protein binding in rat; type: ADME, cell-free
[10] = Inhibition of BZD receptor at 10 uM
[11] = Oral bioavailability in rat at 3 mg/kg; type: ADME, organism-based; settings: in vivo
Outline: (§2)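 Rat pharmacokinetics (n = 3) after a single 3 mg/kg iv or po dose. Plasma clearance, Vss, half-life and oral bioavailability were derived from plasma exposure.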

[12] = Half life in rat at 3 mg/kg, iv; type: ADME, organism-based; set-up: dose 3 mg/kg, route intravenous; settings: in vivo; outline: as §2
[13] = target: Beta-2 adrenergic receptor (Homo sapiens) (UniProt P07550); assay: Inhibition of human adrenergic beta2 receptor at 10 uM
[14] = target: Substance-P receptor (Homo sapiens) (UniProt P25103); assay: Inhibition of human NK1 receptor at 10 uM
Rattus norvegicus [15] = assay: Analgesic activity in Sprague-Dawley rat L5/L6 spinal nerve injury Chung model of neuropathic pain assessed as reduction of von Frey hair-induced paw withdrawal threshold at 100 mg/kg, po administered 60 mins before von Frey hair challenge; type: functional
Outline: (§3)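 Rats with L5/L6 spinal nerve ligation (Kim and Chung method) dosed orally at 10, 30 or 100 mg/kg, 60 min before von Frey testing of paw withdrawal threshold on the injured and contralateral sides. At least six animals per group, compared with vehicle-treated animals; mean ± SEM, ANOVA with post-hoc tests (P <0.05). ED50 estimated by least-squares linear regression.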

[16] = Volume of distribution at steady state in rat at 3 mg/kg, iv; type: ADME, organism-based; set-up: dose 3 mg/kg, route intravenous; settings: in vivo, read-out: Vdss; outline: as §2
Rattus norvegicus [17] = assay: Analgesic activity in po dosed Sprague-Dawley rat L5/L6 spinal nerve injury Chung model of neuropathic pain assessed as reduction of von Frey hair-induced paw withdrawal threshold administered 60 mins before von Frey hair challenge; type: functional; outline: as §3
[18] = Cmax in rat at 3 mg/kg, po; type: ADME, organism-based; set-up: dose 3 mg/kg, route oral; settings: in vivo
[19] = Half life in rat at 3 mg/kg, po; type: ADME, organism-based; set-up: dose 3 mg/kg, route oral; settings: in vivo; outline: as §2

Chain of Sodium channel protein type 10 subunit alpha (Rattus norvegicus, UniProt Q62968) (Q62968 whole entry): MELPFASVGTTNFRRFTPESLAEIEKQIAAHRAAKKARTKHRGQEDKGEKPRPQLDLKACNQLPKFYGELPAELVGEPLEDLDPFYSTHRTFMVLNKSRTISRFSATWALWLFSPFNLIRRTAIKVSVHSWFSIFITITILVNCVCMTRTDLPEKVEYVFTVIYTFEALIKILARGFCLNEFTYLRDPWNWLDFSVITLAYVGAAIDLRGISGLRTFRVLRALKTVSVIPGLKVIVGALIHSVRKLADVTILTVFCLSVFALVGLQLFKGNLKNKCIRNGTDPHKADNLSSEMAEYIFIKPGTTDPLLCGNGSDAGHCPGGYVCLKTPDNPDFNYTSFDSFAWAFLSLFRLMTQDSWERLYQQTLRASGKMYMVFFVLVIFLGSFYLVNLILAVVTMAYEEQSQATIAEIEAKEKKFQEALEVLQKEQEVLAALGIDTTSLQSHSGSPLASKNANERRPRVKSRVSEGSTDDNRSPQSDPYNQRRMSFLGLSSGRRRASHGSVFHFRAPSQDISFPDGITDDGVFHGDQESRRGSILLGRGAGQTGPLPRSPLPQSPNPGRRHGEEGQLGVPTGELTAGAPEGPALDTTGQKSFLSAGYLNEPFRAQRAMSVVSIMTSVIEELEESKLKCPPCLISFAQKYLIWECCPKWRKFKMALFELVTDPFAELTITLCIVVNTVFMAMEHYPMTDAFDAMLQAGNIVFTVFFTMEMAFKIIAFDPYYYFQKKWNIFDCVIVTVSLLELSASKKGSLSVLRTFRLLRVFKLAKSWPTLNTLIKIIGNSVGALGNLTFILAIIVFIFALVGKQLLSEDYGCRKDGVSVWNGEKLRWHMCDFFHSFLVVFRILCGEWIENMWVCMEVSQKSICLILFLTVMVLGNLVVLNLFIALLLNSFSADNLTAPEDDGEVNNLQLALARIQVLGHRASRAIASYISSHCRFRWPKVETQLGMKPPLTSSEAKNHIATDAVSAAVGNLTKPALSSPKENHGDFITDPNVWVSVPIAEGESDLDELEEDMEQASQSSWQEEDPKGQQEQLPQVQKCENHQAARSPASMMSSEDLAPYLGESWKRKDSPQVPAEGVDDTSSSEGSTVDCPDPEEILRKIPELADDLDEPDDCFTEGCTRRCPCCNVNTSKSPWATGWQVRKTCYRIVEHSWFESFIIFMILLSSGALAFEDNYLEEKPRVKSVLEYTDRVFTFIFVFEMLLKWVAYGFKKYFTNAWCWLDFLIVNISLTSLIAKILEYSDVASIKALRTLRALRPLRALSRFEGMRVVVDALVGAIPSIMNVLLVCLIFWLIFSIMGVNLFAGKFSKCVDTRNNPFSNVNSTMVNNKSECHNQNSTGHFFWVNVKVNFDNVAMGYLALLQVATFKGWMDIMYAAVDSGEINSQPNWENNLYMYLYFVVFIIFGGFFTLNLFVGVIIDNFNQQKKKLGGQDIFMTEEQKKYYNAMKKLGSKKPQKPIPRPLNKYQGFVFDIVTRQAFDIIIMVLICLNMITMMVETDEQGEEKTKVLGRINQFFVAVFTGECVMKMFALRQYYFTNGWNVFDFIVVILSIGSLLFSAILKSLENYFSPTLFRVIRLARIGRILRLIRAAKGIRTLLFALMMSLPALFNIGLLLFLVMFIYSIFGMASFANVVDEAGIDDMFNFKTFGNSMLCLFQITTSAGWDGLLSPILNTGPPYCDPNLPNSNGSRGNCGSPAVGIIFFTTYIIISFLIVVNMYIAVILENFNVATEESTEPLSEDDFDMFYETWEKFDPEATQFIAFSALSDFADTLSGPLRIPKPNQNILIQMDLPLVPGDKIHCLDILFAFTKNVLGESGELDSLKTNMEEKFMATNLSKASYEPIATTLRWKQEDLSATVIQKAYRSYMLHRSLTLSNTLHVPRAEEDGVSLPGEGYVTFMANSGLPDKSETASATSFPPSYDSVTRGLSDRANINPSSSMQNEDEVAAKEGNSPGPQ
Chain of Sodium channel protein type 10 subunit alpha (Mus musculus, UniProt Q6QIY3) (Q6QIY3 whole entry): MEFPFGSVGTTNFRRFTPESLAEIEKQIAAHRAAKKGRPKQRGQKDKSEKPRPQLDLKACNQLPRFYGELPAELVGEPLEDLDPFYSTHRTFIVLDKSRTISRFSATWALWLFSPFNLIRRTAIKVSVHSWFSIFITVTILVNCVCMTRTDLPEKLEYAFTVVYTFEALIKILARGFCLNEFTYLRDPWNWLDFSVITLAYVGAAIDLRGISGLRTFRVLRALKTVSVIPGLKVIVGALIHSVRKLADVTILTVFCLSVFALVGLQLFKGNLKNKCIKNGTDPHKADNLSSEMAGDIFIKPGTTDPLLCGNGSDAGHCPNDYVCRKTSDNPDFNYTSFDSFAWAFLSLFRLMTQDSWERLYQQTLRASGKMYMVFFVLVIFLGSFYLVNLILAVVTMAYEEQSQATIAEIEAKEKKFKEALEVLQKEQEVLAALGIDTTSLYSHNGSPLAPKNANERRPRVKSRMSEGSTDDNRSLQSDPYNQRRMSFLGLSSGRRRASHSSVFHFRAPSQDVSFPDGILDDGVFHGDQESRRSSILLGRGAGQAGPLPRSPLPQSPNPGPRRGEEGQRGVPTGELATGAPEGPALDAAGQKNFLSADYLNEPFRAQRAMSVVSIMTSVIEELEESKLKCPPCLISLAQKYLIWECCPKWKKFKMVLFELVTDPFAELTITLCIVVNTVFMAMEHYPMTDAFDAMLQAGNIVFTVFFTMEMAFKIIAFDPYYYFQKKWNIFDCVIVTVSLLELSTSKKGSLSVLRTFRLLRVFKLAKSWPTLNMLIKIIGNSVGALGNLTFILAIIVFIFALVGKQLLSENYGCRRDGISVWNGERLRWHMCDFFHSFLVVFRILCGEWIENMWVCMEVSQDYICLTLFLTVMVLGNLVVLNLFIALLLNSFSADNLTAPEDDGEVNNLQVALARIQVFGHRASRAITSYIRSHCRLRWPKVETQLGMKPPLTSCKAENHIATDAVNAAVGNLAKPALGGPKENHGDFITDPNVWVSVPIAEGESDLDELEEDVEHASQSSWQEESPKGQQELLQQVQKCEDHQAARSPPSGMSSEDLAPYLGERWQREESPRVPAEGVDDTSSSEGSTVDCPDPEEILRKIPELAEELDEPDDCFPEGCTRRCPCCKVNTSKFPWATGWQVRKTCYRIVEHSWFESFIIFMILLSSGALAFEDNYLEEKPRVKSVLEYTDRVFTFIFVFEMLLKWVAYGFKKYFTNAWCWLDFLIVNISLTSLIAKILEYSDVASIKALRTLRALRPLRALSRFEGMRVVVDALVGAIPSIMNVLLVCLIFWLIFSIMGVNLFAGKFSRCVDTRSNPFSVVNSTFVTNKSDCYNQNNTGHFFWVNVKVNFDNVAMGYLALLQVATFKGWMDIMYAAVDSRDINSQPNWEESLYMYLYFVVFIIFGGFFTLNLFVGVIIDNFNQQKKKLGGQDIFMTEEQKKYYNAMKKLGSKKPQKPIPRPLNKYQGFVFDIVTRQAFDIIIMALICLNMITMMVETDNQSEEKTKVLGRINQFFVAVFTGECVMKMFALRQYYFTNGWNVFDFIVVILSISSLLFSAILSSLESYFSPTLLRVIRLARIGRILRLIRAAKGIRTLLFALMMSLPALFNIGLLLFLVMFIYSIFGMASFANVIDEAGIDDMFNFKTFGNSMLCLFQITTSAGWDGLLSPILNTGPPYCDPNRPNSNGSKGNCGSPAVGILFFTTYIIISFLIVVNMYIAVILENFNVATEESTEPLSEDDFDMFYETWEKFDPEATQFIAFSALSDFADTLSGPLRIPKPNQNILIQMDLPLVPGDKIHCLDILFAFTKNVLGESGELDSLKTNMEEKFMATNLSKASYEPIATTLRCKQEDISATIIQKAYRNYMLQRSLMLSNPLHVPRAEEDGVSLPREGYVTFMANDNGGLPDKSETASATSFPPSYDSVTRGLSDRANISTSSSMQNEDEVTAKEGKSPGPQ
Chain of Beta-2 adrenergic receptor (Homo sapiens) (P07550 whole entry, looked up): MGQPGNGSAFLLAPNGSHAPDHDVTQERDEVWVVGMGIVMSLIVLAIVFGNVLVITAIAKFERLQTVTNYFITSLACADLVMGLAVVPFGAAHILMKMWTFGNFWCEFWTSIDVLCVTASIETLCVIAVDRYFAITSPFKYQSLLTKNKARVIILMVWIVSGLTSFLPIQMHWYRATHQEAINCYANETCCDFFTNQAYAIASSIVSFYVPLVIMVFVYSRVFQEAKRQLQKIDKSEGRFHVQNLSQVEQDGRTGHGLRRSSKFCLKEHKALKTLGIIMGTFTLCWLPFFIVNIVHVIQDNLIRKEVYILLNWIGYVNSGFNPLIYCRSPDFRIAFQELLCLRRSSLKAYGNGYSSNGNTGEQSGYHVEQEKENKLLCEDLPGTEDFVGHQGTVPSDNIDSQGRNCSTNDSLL
Chain of Substance-P receptor (Homo sapiens) (P25103 whole entry): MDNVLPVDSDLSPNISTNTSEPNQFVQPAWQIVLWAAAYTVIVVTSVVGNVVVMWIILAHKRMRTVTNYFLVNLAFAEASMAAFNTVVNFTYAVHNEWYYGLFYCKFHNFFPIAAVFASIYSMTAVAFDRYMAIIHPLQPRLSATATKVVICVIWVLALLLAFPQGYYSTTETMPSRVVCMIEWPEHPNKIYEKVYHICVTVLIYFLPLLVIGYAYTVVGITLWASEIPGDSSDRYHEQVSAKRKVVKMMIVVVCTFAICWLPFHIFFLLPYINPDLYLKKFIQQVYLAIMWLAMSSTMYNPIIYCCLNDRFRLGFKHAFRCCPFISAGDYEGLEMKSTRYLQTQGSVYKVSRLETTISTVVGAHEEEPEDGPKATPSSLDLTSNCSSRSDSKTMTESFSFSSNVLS

CL [1] | IC50 [3] | IC50 [4] | IC50 [5] | solubility [7] | SMILES | IC50 [2] | other results
143 µL/min | 0.099 µM | 1.03 µM | 3.9 µM | – | O=C(NCc1cccnc1Cl)c1cncc(-c2ccc(OC(F)(F)F)cc2)n1 | 0.09 µM | –
– | 0.027 µM | 1.34 µM | – | < 0.1 µg/mL | Cc1ccccc1CNC(=O)c1cncc(-c2ccc(Cl)cc2)n1 | 0.11 µM | inhibition [6]: 2%
– | – | 29.1 µM | – | – | O=C(NCc1cnccc1N1CCOCC1)c1cncc(-c2ccc(Cl)cc2)n1 | – | –
630 µL/min | 0.002 µM | 0.11 µM | 0.47 µM | 0.14 µg/mL (≈ 0.403 µM) | CCOc1ccc(-c2cncc(C(=O)NCc3ccccc3C)n2)cc1 | 0.019 µM | –
– | 0.006 µM | 1.07 µM | 6.2 µM | < 0.1 µg/mL | COc1cc(NC(=O)c2cncc(-c3ccc(Cl)cc3)n2)cc(OC)c1 | 0.19 µM | Ratio IC50 (Homo sapiens): > 1000
83 µL/min | 0.003 µM | 0.49 µM | 5 µM | < 0.1 µg/mL | Cc1cc(C)cc(NC(=O)c2cncc(-c3ccc(Cl)cc3)n2)c1 | 0.052 µM | Ratio IC50 [8]: > 1600; Ratio IC50 (Homo sapiens): > 1000
– | 0.019 µM | 2.68 µM | 1 µM | < 0.1 µg/mL | O=C(NCCc1ccc(Cl)cc1)c1cncc(-c2ccc(Cl)cc2)n1 | 0.36 µM | Ratio IC50 [9]: 53; Ratio IC50 (Homo sapiens): 53
– | – | 18 µM | – | – | O=C(Nc1cccnc1)c1cncc(-c2ccc(Cl)cc2)n1 | – | –
– | 0.002 µM | 0.056 µM | 0.36 µM | < 0.1 µg/mL | CCOc1ccc(-c2cncc(C(=O)Nc3cc(C)cc(C)c3)n2)cc1 | 0.012 µM | –
140 µL/min | 0.008 µM | 0.47 µM | 1.6 µM | 0.03 µg/mL (≈ 0.0914 µM) | Cc1cc(C)cc(NC(=O)c2cncc(-c3ccc(C#N)cc3)n2)c1 | 0.084 µM | Activity (Plasma): 55.2%; inhibition [10]: inactive; bioavailability [11]: 0%; half-life [12]: 1.6 h; inhibition [13]: inactive; inhibition [14]: inactive; inhibition in vivo at 100 mg/kg (Rattus norvegicus [15]): < 20%; Vd [16]: 5.1 L/kg
– | – | 11 µM | – | 1 µg/mL (≈ 3.08 µM) | O=C(NCc1cccnc1)c1cncc(-c2ccc(Cl)cc2)n1 | – | –
– | 0.001 µM | 0.65 µM | 1 µM | < 0.1 µg/mL | CCOc1ccc(-c2cncc(C(=O)Nc3cccc(C)c3)n2)cc1 | 0.068 µM | –
– | – | 0.058 µM | – | < 0.1 µg/mL | Cc1cc(C)cc(NC(=O)c2cncc(-c3ccc(OC(F)(F)F)cc3)n2)c1 | – | inhibition [6]: 93%
– | 0.15 µM | 9.4 µM | 1 µM | 0.35 µg/mL (≈ 1.07 µM) | Cc1ccccc1CNC(=O)c1cncc(-c2ccc(C#N)cc2)n1 | 0.45 µM | –
– | 0.018 µM | 0.24 µM | 1.2 µM | – | Cc1ccccc1CNC(=O)c1cncc(-c2ccc(OC(F)(F)F)cc2)n1 | 0.17 µM | –
– | 0.019 µM | 0.48 µM | 1.5 µM | > 50 µg/mL | O=C(NCc1cccnc1N1CCOCC1)c1cncc(-c2ccc(OC(F)(F)F)cc2)n1 | 0.085 µM | Activity (Plasma): 93.2%; inhibition [10]: > 60%; Activity (Rattus norvegicus [17]): Dose-dependent effect; ED50 (Rattus norvegicus [17]): 78 mg/kg; clearance [1]: 98 µL/min; bioavailability [11]: 18.2%; half-life [12]: 1.9 h; inhibition [13]: > 60%; Cmax [18]: 0.15 µg/mL; Ratio IC50 (Homo sapiens): 79; inhibition [14]: > 60%; half-life [19]: 1.6 h; Vd [16]: 3.3 L/kg
140 µL/min | – | – | – | < 0.1 µg/mL | COc1cc(NC(=O)c2ccc(-c3ccc(Cl)cc3)o2)cc(OC)c1 | – | –
– | 0.32 µM | 4.14 µM | – | – | O=C(NCc1ccncc1N1CCOCC1)c1cncc(-c2ccc(Cl)cc2)n1 | – | –
120 µL/min | 0.049 µM | 0.73 µM | 9.1 µM | 0.08 µg/mL (≈ 0.223 µM) | CC(C)Oc1cccc(NC(=O)c2cncc(-c3ccc(C#N)cc3)n2)c1 | 0.13 µM | –
– | 0.006 µM | 0.96 µM | 8.2 µM | < 0.1 µg/mL | Cc1cccc(NC(=O)c2cncc(-c3ccc(Cl)cc3)n2)c1 | 0.28 µM | Ratio IC50 (Homo sapiens): > 1000
– | 0.005 µM | 0.066 µM | 2.2 µM | < 0.1 µg/mL | Cc1cccc(NC(=O)c2cncc(-c3ccc(OC(F)(F)F)cc3)n2)c1 | 0.016 µM | –
– | 0.03 µM | 0.21 µM | 1 µM | 0.65 µg/mL (≈ 1.65 µM) | O=C(NCc1cccnc1N1CCCC1)c1cncc(-c2ccc(Cl)cc2)n1 | 0.55 µM | –
410 µL/min | 0.037 µM | 2.5 µM | – | 2.7 µg/mL (≈ 6.59 µM) | O=C(NCc1cccnc1N1CCOCC1)c1cncc(-c2ccc(Cl)cc2)n1 | 0.28 µM | inhibition [6]: 11%
